Screening data deposited in PubChem BioAssay by several laboratories.
MPTP inh: blocks calcium-induced mitochondrial swelling; isolated mouse mitochondria, Ca2+ swelling absorbance, 30 min; inhibition, % at 10 µM; hit rate 1.4% among 360,000;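 active = inhibition of 50% or more, scaled per plate between neutral and stimulator controls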
CHOP inh: inhibitors of CHOP induction in ER stress response; CHO-K1 CHOP-promoter luciferase, tunicamycin-induced, 15-18 h; inhibition, % at 10 µM; hit rate 3.8% among 220,000; AID 2732;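 active = compounds that reduced the stress-induced luciferase reporter signal by more than about 70% of percent inhibition, limit read from the data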
aDG glyco act: increases alpha dystroglycan glycosylation; activation, % at 10 µM; hit rate 0.22% among 360,000; Pro5-aDG cells, alpha-DG glycosylation AlphaScreen (IIH6); 0% Pro5, 100% B10-LARGE cell signal;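 active = activation of at least 8% versus controls, or a plate z-score of at least 8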;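 also: Pro5 are CHO cells carrying HIG-tagged alpha-DG that lacks glycosylation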
XBP1 UPR activ: activators of adaptive arm of unfolded protein response (XBP1) | activation, % at 20 µM | CHO-XBP1 luciferase reporter, IRE1-XBP1 UPR activation, luminescence; percent of tunicamycin response, DMSO as zero | hit rate 0.33% among 330,000;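 active = versus positive control, 20 µM dose yields 30% or more activation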
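Signal: luciferase luminescence; Assay system: CHO-XBP1 luciferase reporter cells; Amount: one thousand reporter cells per well; Dosing: 20 µM single concentration, DMSO 1%; Benchmarks: high control tunicamycin 10 µg/mL final, low control DMSO vehicle only; Schedule: 6 h compound exposure at 37 °C, 5% CO2; Evaluation: percent activation relative to tunicamycin reference.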
GRIN3A LBD mod: modulates the human NR3A ligand-binding domain; NR3A LBD differential scanning fluorimetry, Tm shift; 0% = protein alone, 100% = glycine-bound protein; Tm shift relative to glycine control, % at 25 µM; hit rate 2.5% among 340,000;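 active = melting temperature shift of at least 10% of the positive control shift, at one fixed dose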
UPR CHOP act: activators of apoptotic arm of unfolded protein response (CHOP) | activation, % at 10 µM | hit rate 0.34% among 330,000 | CHO-CHOP luciferase reporter, UPR activation, luminescence; percent of tunicamycin response over DMSO baseline | AID 449763;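 active = at 10 µM dose, activation of 40% or more, normalized to positive control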
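Assay system: CHO cells with stable CHOP pathway luciferase reporter; Buffer or medium: F12 plus 10% serum; Times: 16-18 h cell attachment, then 6 h compound exposure, 37 °C; Signal: luciferase luminescence; Read-out basis: percent activation relative to tunicamycin control; Control set: tunicamycin high control, DMSO low control.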
MPTP counter: Rhodamine 123 counter-screen of mitochondrial pore hits; shares compounds with MPTP inh; AID 624504; inhibition, % at 10 µM; hit rate 78% among 5,000; isolated mitochondria, membrane potential, Rhodamine 123 fluorescence; in the data active = inhibition above about 22%
MPTP swell DR: dose response confirmation of mitochondrial permeability transition pore inhibitors; shares compounds with MPTP inh; hit rate 58% among 780; IC50, µM; isolated mitochondria swelling, absorbance; in the data active = IC50 below about 20 µM
MPTP counter DR: MPTP inhibitor counter-screen activity, dose response; IC50, µM; hit rate 49% among 780; isolated mitochondria counterscreen, fluorescence read-out; shares compounds with MPTP inh; in the data active = IC50 below about 80 µM
Each line names hits and unclear results; the compound was inactive in the other large screens (follow-up assays come after a bar, where shown). Only some compounds are listed: those with a hit (about 5.6% of all), similar ones and a draw of the others.

Cc1ccc(Cl)cc1NC(=O)c1cc2ccccc2cc1O	MPTP inh 99, CHOP inh 82, GRIN3A LBD mod 30 | MPTP counter 74
Cc1cccnc1N(C(=O)Nc1cccc(Cl)c1)C1=NCC(C)(C)S1	MPTP inh 52.3 | MPTP counter 74.7
COc1ccc(OC)c(S(=O)(=O)n2ccc(C)n2)c1	none (no result: CHOP inh)
COc1ccc(NC2CCCN(C(=O)C3(C)CCCCC3)C2)cc1OC (stereo unspecified)	none (no result: CHOP inh)
Cc1onc(-c2ccccc2)c1C(=O)NNC(=S)NC(=O)c1ccc(Br)cc1	MPTP inh 68 (no result: XBP1 UPR activ, UPR CHOP act) | MPTP counter 29
Cc1cnc(C(=O)N2CCN(S(=O)(=O)c3cc(C(F)(F)F)cc(C(F)(F)F)c3)CC2)cn1	MPTP inh 88 (no result: CHOP inh, XBP1 UPR activ, UPR CHOP act) | MPTP counter 105
Cc1csc(SCC(=O)Nc2ccc(C)c(F)c2)n1	none (no result: CHOP inh)
N#C/C(=N\Nc1ccc(Cl)cc1)C(N)=S	MPTP inh 70 | MPTP counter 92
Cc1ccc2nc(-c3ccncc3)cc(-c3ccccc3)c2c1	none
O=C(CSc1nnc(SCc2ccccc2)s1)N/N=C/c1c[nH]c2ccccc12	none (no result: XBP1 UPR activ, UPR CHOP act)
CC(NC(=O)Nc1nnc(C(F)(F)F)s1)(C(F)(F)F)C(F)(F)F	MPTP inh 94, CHOP inh 89 | MPTP counter 110
O=C(OCCCN=C1NS(=O)(=O)c2ccccc21)c1ccc([N+](=O)[O-])cc1	none
N#CC1=C(N)Oc2cc(O)c(C=Nc3ccccc3)cc2C1c1ccccc1 (stereo unspecified)	none
CCN1CCN(c2cc(N3CCc4ccccc4C3)c(F)cc2[N+](=O)[O-])CC1	MPTP inh 103.5 | MPTP counter inactive
Cc1cccc(NC(=O)COc2coc(CN3CCN(c4ccccc4)CC3)cc2=O)c1C	none (no result: CHOP inh)
C=CCc1c(C)nc(-c2ccccc2)nc1Nc1ccccc1O	MPTP inh 59.5 | MPTP counter 63.2
O=C1NCCN(CC2CCN(CCc3ccccc3)CC2)C1=O	none (no result: CHOP inh, XBP1 UPR activ, GRIN3A LBD mod, UPR CHOP act)
COc1ccc(Cc2nnc(Nc3ccc(Cl)cc3)[nH]c2=O)cc1	MPTP inh 84 | MPTP counter 67
Oc1ccc(Cl)cc1CNc1cnc2ccccc2c1	none (no result: CHOP inh)
c1ccc2sc(NC3=NCN(C4CCCCC4)CN3)nc2c1	none
O=C(O)CCn1cc(/C=C2\NC(=S)N(c3ccccc3)C2=O)c(-c2ccc(Br)cc2)n1	none
O=c1oc2cc(O)ccc2s1	none (no result: CHOP inh)
OCC[C@@H]1NCc2cc(CO)cc(-c3ccccc3)c21	none (no result: CHOP inh, XBP1 UPR activ, UPR CHOP act)
Cc1c(NC(=O)COC(=O)CSc2ccc([N+](=O)[O-])cc2)c(=O)n(-c2ccccc2)n1C	none (no result: CHOP inh)
O=C(Nc1nnc(SCc2ccccc2)s1)c1cccc([N+](=O)[O-])c1	MPTP inh 71 | MPTP counter 83
CCNC(=S)Nc1ccc(Cl)c(C(F)(F)F)c1	MPTP inh 90.6 | MPTP counter 95.0
CCN(CC)c1ccc(/C=C2\C(=O)c3ccc(C(=O)O)cc3C2=O)cc1	MPTP inh 70.4 (no result: XBP1 UPR activ, UPR CHOP act) | MPTP counter inactive
COCCNC(=S)N1CCN(Cc2cccc(OC)c2)CC1	none
